Paper PMC11577639 (Journal of medicinal chemistry, 2024)
Read-outs that look alike come from different tables or passages of the source.

What was measured:
[1] = tested on: N. fowleri (Nf69 strain, ATCC 30215) trophozoites; assay: N. fowleri Nf69 dose-response growth inhibition; assay type: cell-based, Naegleria fowleri
[2] = tested on: Human neuronal SH-SY5Y cells (ATCC CRL-2266); assay: SH-SY5Y cytotoxicity assay; assay type: cell-based; settings: Table 3; SH-SY5Y CC50 / Nf69 EC50
[3] = BBB parallel artificial membrane permeation assay; assay type: in vitro ADME; settings: for BBB PAMPA CNS class: classified against positive and negative controls
How it was run: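 Porcine polar brain lipid in dodecane coated on filter membrane. Test compound from DMSO stock diluted in PBS pH 7.4 in donor wells, PBS acceptor, room temperature incubation. Donor and filter-well concentrations measured by HPLC. Verapamil, clonidine, hydrocortisone and theophylline as […]. Pe > 15 nm/s scored CNS+, ≤ 15 CNS-.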

[4] = Mouse plasma stability; assay type: in vitro ADME; settings: male, CD-1, mouse
How it was run: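 Test compound added from DMSO stock to CD-1 mouse plasma (EDTA-K2, ≥20 male donors). Incubated at 37 °C for 0, 10, 30, 60 or 120 min. Protein precipitated with tolbutamide and labetalol in acetonitrile, then shaken and centrifuged. Supernatant diluted in water and analysed by LCMS with internal standard. Enalapril maleate, bisacodyl and procaine HCl as controls.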

[5] = Plasma protein binding; assay type: in vitro ADME; settings: CD-1 mouse
How it was run: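 96-well equilibrium dialysis against CD-1 male mouse plasma (EDTA-K2), test compound on donor side in triplicate, dialysis buffer on receiver side. Incubated 4 h at 37 °C, 5% CO2, slow shaking. Both sides sampled, diluted in acetonitrile containing tolbutamide, labetalol, metformin and internal standard, centrifuged and analysed by LC-MS/MS. Warfarin as positive control.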

[6] = Mouse pharmacokinetics; assay type: in vivo, female CD-1 mice; settings: female, CD-1, mouse, plasma, iv, 11 mg/kg
How it was run: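 Female CD-1 mice, n = 3/group. First study: single IV 11.1 mg/kg or PO 10.7 mg/kg (fasted), 10% NMP/20% cremophor EL/70% water, plasma at 0.5, 2, 4, 8, 12 h, brain homogenised in MeOH/PBS at 12 h. Second: fasted, IP 44 mg/kg suspension in 10% DMSO/30% cremophor EL/60% water, plasma at 2 and 4 h. LC-MS/MS, verapamil internal standard. LLOQ 1 ng/mL plasma, 10 ng/g brain.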

[7] = SH-SY5Y cytotoxicity assay; assay type: cell-based, human; settings: human, SH-SY5Y neuroblastoma cells

CN1CC[C@H]2c3nc4ccc(Cl)cc4c(=O)n3CC[C@H]21 (racemic) [31a, (±)-(3aR,12bR)-9-Chloro-3-methyl-2,3,3a,4,5,12b-hexahydropyrrolo[3′,2′:3,4]pyrido[2,1-b]quinazolin-7(1H)-one]
EC50 ([1]; read-out: EC50, N. fowleri Nf69, tested up to 10 μM): > 10 µM

CN1CCC[C@@H]2c3nc4ccc(C(F)(F)F)cc4c(=O)n3CC[C@H]21 (racemic) [±−15b, (±)-(4aR,13bS)-4-Methyl-10-(trifluoromethyl)-1,2,3,4,4a,5,6,13b-octahydro-8H-[1,6]naphthyridino[5,6-b]-quinazolin-8-one]
SI (selectivity index, CC50/EC50) [2]: >18.2

CN1CCC[C@@H]2c3nc4ccc(Cl)cc4c(=O)n3CC[C@H]21 (racemic) [±−16b]
SI (selectivity index, CC50/EC50) [2]: >20.0

CN1CCC[C@@H]2c3nc4cc(Cl)c(Cl)cc4c(=O)n3CC[C@H]21 (racemic) [±−21b, (±)-(4aR,13bS)-10,11-Dichloro-4-methyl-1,2,3,4,4a,5,6,13b-octahydro-8H-[1,6]naphthyridino[5,6-b]quinazolin-8-one]
SI (selectivity index, CC50/EC50) [2]: >100

CN1CCC[C@@H]2c3nc4ccc(C(F)(F)F)cc4c(=O)n3CC[C@H]21 (single isomer, unassigned) [trans-15b-ent-1]
SI (selectivity index, CC50/EC50) [2]: >80.0

CN1CCC[C@@H]2c3nc4ccc(Cl)cc4c(=O)n3CC[C@H]21 (single isomer, unassigned) [trans-16b-ent-1]
SI (selectivity index, CC50/EC50) [2]: >71.4

COc1cc2nc3n(c(=O)c2cc1Cl)CC[C@H]1[C@H]3CCCN1CC1COC1 (single isomer, unassigned) [trans-57b-ent-2]
BBB PAMPA CNS class [3]: CNS+ (Pe > 15 nm/s = CNS+)
half-life [4]: > 4.82 h
plasma protein binding [5]: 74% bound
clearance at 12 h [6]: 40.8 ± 7.6 mL/min/kg

COc1cc2nc3n(c(=O)c2cc1Cl)CC[C@@H]1[C@@H]3CCCN1CC(C)C (single isomer, unassigned) [trans-62b-ent-1]
SI (selectivity index, CC50/EC50) [2]: >32.3

CCCCCCCCCCCCCCCCOP(=O)([O-])OCC[N+](C)(C)C [miltefosine, reference compound]
EC50 ([1]; Naegleria fowleri, ATCC30215): 35.7 ± 9.1 µM

CN1CCC[C@H]2c3nc4ccc(C(F)(F)F)cc4c(=O)n3CC[C@@H]21 [trans-15b-ent-2, (4aS,13bR)-4-Methyl-10-(trifluoromethyl)-1,2,3,4,4a,5,6,13b-octahydro-8H-[1,6]naphthyridino[5,6-b]quinazolin-8-one]
CC50 at 72 h [7]: > 20 µM
SI (selectivity index, CC50/EC50) [2]: >4.7

CN1CCC[C@H]2c3nc4ccc(Cl)cc4c(=O)n3CC[C@@H]21 [trans-16b-ent-2, (4aS,13bR)-10-Chloro-4-methyl-1,2,3,4,4a,5,6,13b-octahydro-8H-[1,6]naphthyridino[5,6-b]quinazolin-8-one]
CC50 at 72 h [7]: > 20 µM
SI (selectivity index, CC50/EC50) [2]: >5.0

CN1CCC[C@H]2c3nc4cc(Cl)c(Cl)cc4c(=O)n3CC[C@@H]21 [trans-21b-ent-2, (4aS,13bR)-10,11-Dichloro-4-methyl-1,2,3,4,4a,5,6,13b-octahydro-8H-[1,6]naphthyridino[5,6-b]quinazolin-8-one]
CC50 at 72 h [7]: > 20 µM
SI (selectivity index, CC50/EC50) [2]: >7.7

COc1cc2nc3n(c(=O)c2cc1Cl)CC[C@@H]1[C@@H]3CCCN1CC1COC1 [trans-57b-ent-1, (4aR,13bS)-10-Chloro-11-methoxy-4-(oxetan-3-ylmethyl)-1,2,3,4,4a,5,6,13b-octahydro-8H-[1,6]naphthyridino[5,6-b]-quinazolin-8-one]
SI (selectivity index, CC50/EC50) [2]: >40.8
BBB PAMPA, Peavg ([3]; averaged data from duplicate runs, 4 h): 18.2 ×10⁻⁶ cm/s
BBB PAMPA CNS class [3]: CNS+ (Pe > 15 nm/s = CNS+)
plasma protein binding [5]: 74% bound
